Data reported in ChEMBL document CHEMBL3351394 (J Med Chem, 2014).
Converted amounts (≈) assume the structure as drawn.

What was measured:
[1] = target: T1, Bile acid receptor (Homo sapiens) (UniProt Q96RI1); test: Agonist activity at FXR in human HepG2 cells assessed as induction of CYP7A1 mrNA expression at 1 uM by quantitative PCR method; assay type: cell-based
T1 sequence (whole entry): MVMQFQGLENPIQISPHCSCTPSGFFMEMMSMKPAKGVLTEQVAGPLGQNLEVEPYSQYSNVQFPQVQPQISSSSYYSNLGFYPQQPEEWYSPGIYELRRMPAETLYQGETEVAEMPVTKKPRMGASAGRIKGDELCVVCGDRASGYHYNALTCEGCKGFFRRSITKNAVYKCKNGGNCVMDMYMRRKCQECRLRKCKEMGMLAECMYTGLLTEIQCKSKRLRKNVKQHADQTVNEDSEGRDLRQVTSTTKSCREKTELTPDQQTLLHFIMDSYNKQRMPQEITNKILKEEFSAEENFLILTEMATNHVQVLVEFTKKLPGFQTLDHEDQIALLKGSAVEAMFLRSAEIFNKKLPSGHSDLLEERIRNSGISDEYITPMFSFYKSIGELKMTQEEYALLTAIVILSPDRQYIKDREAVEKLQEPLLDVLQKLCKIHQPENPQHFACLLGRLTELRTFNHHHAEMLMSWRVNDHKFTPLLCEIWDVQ
Procedure, shortened: (§1)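 HepG2 cells were seeded at 2 × 10⁶ per well. After 24 h they were switched to MEM with 1% charcoal-stripped FCS, and 24 h later dosed with compound (0.1, 0.3, 1, 3, 10 μM; 0.1% DMSO final) for 24 h. Total RNA was reverse transcribed and analysed by qPCR, GAPDH-normalized, ΔΔCt method. Samples were run in duplicate in ≥4 independent experiments.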

[2] = target: T1, Bile acid receptor (Homo sapiens); test: Agonist activity at FXR in human HepG2 cells assessed as induction of SHP mrNA expression at 1 uM by quantitative PCR method; assay type: cell-based; procedure, shortened: as §1
[3] = Aqueous solubility of the compound; assay type: physicochemical; conditions: water (aqueous)
[4] = target: T2, Peroxisome proliferator-activated receptor alpha (Homo sapiens, UniProt Q07869); test: Activity at GAL4-tagged PPARalpha (unknown origin) expressed in COS7 cells assessed as receptor transactivation by luciferase reporter gene assay; assay type: cell-based, COS-7
T2 sequence (Q07869 whole entry): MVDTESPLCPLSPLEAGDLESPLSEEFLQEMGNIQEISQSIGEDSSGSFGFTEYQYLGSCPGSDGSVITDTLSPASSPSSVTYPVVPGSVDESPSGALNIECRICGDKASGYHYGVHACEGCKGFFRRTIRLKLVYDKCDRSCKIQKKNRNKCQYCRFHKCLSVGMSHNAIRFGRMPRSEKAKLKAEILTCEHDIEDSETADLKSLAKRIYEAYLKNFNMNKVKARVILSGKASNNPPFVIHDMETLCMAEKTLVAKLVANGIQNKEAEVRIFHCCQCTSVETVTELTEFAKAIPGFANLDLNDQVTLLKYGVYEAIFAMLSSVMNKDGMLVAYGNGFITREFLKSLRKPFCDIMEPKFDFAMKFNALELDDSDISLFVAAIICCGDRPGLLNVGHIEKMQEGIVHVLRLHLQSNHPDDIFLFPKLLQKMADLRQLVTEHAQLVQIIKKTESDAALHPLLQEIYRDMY
Procedure, shortened: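 Each PPAR subtype was tested as a Gal4 fusion carrying the human hinge region and LBD (cDNA from human monocytes) in transiently transfected COS-7 cells (Lipofectamine LTX), with a pFR-Luc reporter and pRL-SV40 for normalization. Compound in 0.1% DMSO was added 5 h post-transfection and incubated overnight. Firefly/renilla RLU was scaled to 1 μM GW7647 (α), L165,041 (δ) or pioglitazone (γ).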

[5] = target: T1, Bile acid receptor (Homo sapiens); test: Agonist activity at FXR in human HepG2 cells assessed as induction of SHP mrNA expression at 3 uM by quantitative PCR method; assay type: cell-based; procedure, shortened: as §1
[6] = target: T1, Bile acid receptor (Homo sapiens); test: Agonist activity at FXR in human HepG2 cells assessed as induction of IBABP mrNA expression at 0.1 uM by quantitative PCR method; assay type: cell-based
[7] = target: T1, Bile acid receptor (Homo sapiens); test: Agonist activity at FXR in human HepG2 cells assessed as induction of BSEP mrNA expression at 0.3 uM by quantitative PCR method; assay type: cell-based; procedure, shortened: as §1
[8] = target: T1, Bile acid receptor (Homo sapiens); test: Agonist activity at FXR in human HepG2 cells assessed as induction of CYP7A1 mrNA expression at 10 uM by quantitative PCR method; assay type: cell-based; procedure, shortened: as §1
Homo sapiens [9] = species on record: Homo sapiens; test: Selectivity index, ratio of EC50 for GAL4-tagged PPARalpha (unknown origin) to EC50 for human FXR
[10] = target: T1, Bile acid receptor (Homo sapiens); test: Agonist activity at FXR in human HepG2 cells assessed as induction of BSEP mrNA expression at 0.1 uM by quantitative PCR method; assay type: cell-based; procedure, shortened: as §1
[11] = target: T1, Bile acid receptor (Homo sapiens); test: Agonist activity at FXR in human HepG2 cells assessed as induction of OSTalpha mrNA expression at 0.3 uM by quantitative PCR method; assay type: cell-based; procedure, shortened: as §1
HeLa = test: Cytotoxicity against human HeLa cells assessed as compound concentration causing reduction in cell viability by reporter gene assay; assay type: cell-based
[12] = target: T1, Bile acid receptor (Homo sapiens); test: Agonist activity at FXR in human HepG2 cells assessed as induction of SHP mrNA expression at 0.3 uM by quantitative PCR method; assay type: cell-based; procedure, shortened: as §1
[13] = target: T1, Bile acid receptor (Homo sapiens); test: Agonist activity at FXR in human HepG2 cells assessed as induction of IBABP mrNA expression at 3 uM by quantitative PCR method; assay type: cell-based
HepG2 = test: Cytotoxicity against human HepG2 cells assessed as compound concentration causing reduction in cell viability by LDH release assay; assay type: cell-based
Procedure, shortened: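 HepG2 cells were plated at 3 × 10⁴ per well. After 24 h they were switched to DMEM with 1% FCS and treated for 48 h; 2% Triton X-100 added 2 h before reading served as 100%. LDH reagent was added to the supernatant for 20 min and absorbance read at 490/690 nm. Triplicates, ≥3 independent repeats.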

[14] = target: T1, Bile acid receptor (Homo sapiens); test: Agonist activity at FXR in human HepG2 cells assessed as induction of SHP mrNA expression at 10 uM by quantitative PCR method; assay type: cell-based; procedure, shortened: as §1
[15] = target: T1, Bile acid receptor (Homo sapiens); test: Agonist activity at FXR in human HepG2 cells assessed as induction of IBABP mrNA expression at 1 uM by quantitative PCR method; assay type: cell-based
Bile acid receptor = target: T3, Bile acid receptor (Homo sapiens, UniProt Q96RI1); test: Agonist activity at human FXR expressed in human HeLa cells assessed as receptor activation by BSEP promoter-driven firefly luciferase reporter gene assay; assay type: cell-based; conditions: read-out: EC50
T3 sequence (Q96RI1 whole entry): T1 sequence (whole entry)

Homo sapiens [16] = species on record: Homo sapiens; test: Selectivity index, ratio of EC50 for human TGR5 to EC50 for human FXR
[17] = target: T1, Bile acid receptor (Homo sapiens); test: Agonist activity at FXR in human HepG2 cells assessed as induction of BSEP mrNA expression at 1 uM by quantitative PCR method; assay type: cell-based; procedure, shortened: as §1
Homo sapiens [18] = species on record: Homo sapiens; test: Selectivity index, ratio of EC50 for GAL4-tagged PPARdelta (unknown origin) to EC50 for human FXR

- Activity [1]: 55%
- Activity [2]: 181%
- solubility [3]: 2.6 µg/mL (≈ 5.82 µM)
- EC50 [4]: > 10000 nM
- Activity [5]: 185%
- Activity [6]: 188%
- Activity [8]: 57%
- Ratio EC50 (Homo sapiens [9]): > 1000
- Activity [11]: 198%
- Activity [12]: 247%
- Activity [13]: 168%
- Activity [14]: 214%
- Activity [15]: 161%
- Ratio EC50 (Homo sapiens [16]): > 1000
- Ratio EC50 (Homo sapiens [18]): > 1000
Structure (SMILES): COc1ccc(C(=O)Nc2cccc(C(=O)O)c2)c(NC(=O)c2ccc(C(C)(C)C)cc2)c1
- Activity [7]: 300%
- Activity [10]: 294%
- Activity (HeLa): >= 30 uM
- Activity (HepG2): >= 30 uM
- EC50 (Bile acid receptor): 8 nM
- Activity [17]: 319%
